Results as given in ChEMBL document CHEMBL1130082, “5,6-Cis-penems: broad-spectrum anti-methicillin-resistant Staphylococcus aureus beta-lactam antibiotics” (1997).
≈ marks a conversion by molar mass, not a printed value.

Legend:
Type in all cases: functional
Bacillus subtilis = assay: Minimum inhibitory concentration was determined in heart infusion agar medium against Bacillus subtilis ATCC 6633
How it was run: (§1)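 Agar dilution on heart infusion agar, inoculum 10^6 cells/mL, incubated 24 h at 37 °C; the MIC is read as the lowest concentration that inhibits growth.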

Citrobacter freundii = assay: Minimum inhibitory concentration was determined in heart infusion agar medium against […] organism Citrobacter freundii GN7391; how it was run: as §1
Enterococcus faecalis = assay: Minimum inhibitory concentration was determined in heart infusion agar medium against Enterococcus faecalis ATCC 19433; how it was run: as §1
Enterobacter cloacae = assay: Minimum inhibitory concentration was determined in heart infusion agar medium against […] organism Enterobacter cloacae NTCC9394; how it was run: as §1
Escherichia coli [1] = assay: Minimum inhibitory concentration was determined in heart infusion agar medium against Escherichia coli NIHJ JC-2; how it was run: as §1
Escherichia coli [2] = assay: Minimum inhibitory concentration was determined in heart infusion agar medium against […] organism Escherichia coli KC-14/RGN 823; how it was run: as §1
Klebsiella pneumoniae = assay: Minimum inhibitory concentration was determined in heart infusion agar medium against Klebsiella pneumoniae PCI 602; how it was run: as §1
Pseudomonas aeruginosa = assay: Minimum inhibitory concentration was determined in heart infusion agar medium against Pseudomonas aeruginosa PAO-1; how it was run: as §1
Proteus vulgaris = assay: Minimum inhibitory concentration was determined in heart infusion agar medium against Proteus vulgaris GN 7919; how it was run: as §1
Serratia marcescens = assay: Minimum inhibitory concentration was determined in heart infusion agar medium against Serratia marcescens IAM 1136; how it was run: as §1
Staphylococcus aureus [3] = assay: Minimum inhibitory concentration was determined in heart infusion agar medium against Staphylococcus aureus 209P JC-1; how it was run: as §1
Staphylococcus aureus [4] = assay: Minimum inhibitory concentration was determined in heart infusion agar medium against Staphylococcus aureus(MRSA); how it was run: as §1

Row | MIC (Bacillus subtilis) | MIC (Citrobacter freundii) | MIC (Enterococcus faecalis) | MIC (Enterobacter cloacae) | MIC (Escherichia coli [1]) | MIC (Escherichia coli [2]) | MIC (Klebsiella pneumoniae) | MIC (Pseudomonas aeruginosa) | MIC (Proteus vulgaris) | MIC (Serratia marcescens) | MIC (Staphylococcus aureus [3]) | MIC (Staphylococcus aureus [4]) | Compound
1 | 0.78 µg/mL | > 100 µg/mL | 25 µg/mL | > 100 µg/mL | 100 µg/mL | 12.5 µg/mL | 12.5 µg/mL | > 100 µg/mL | 25 µg/mL | > 100 µg/mL | 0.78 µg/mL | > 100 µg/mL | CC[C@@H](O)[C@H]1C(=O)N2C(C(=O)[O-])=C([C@H]3CCCO3)S[C@H]12.[Na+]
2 | < 0.025 µg/mL | 25 µg/mL | 0.78 µg/mL | 1.56 µg/mL | 0.1 µg/mL | 0.1 µg/mL | 0.2 µg/mL | > 100 µg/mL | 3.13 µg/mL | 6.25 µg/mL | 0.05 µg/mL | > 100 µg/mL | C[C@@H](O)[C@H]1C(=O)N2C(C(=O)[O-])=C([C@H]3CCCO3)S[C@H]12.[Na+] [FAROPENEM SODIUM]
3 | 0.05 µg/mL | > 100 µg/mL | 0.39 µg/mL | > 100 µg/mL | 3.13 µg/mL | > 100 µg/mL | 1.56 µg/mL | > 100 µg/mL | 1.56 µg/mL | 25 µg/mL | 0.39 µg/mL | 6.25 µg/mL | CC[C@H](O)[C@@H]1C(=O)N2C(C(=O)[O-])=C([C@H]3CCCO3)S[C@H]12.[Na+]
4 | 0.2 µg/mL | > 100 µg/mL | 0.2 µg/mL | > 100 µg/mL | 25 µg/mL | 50 µg/mL | 6.25 µg/mL | 100 µg/mL | 1.56 µg/mL | 50 µg/mL | 0.78 µg/mL | 12.5 µg/mL | CC[C@H](O)[C@@H]1C(=O)N2C(C(=O)[O-])=C(c3ccccc3)S[C@H]12.[Na+]
5 | < 0.025 µg/mL | 6.25 µg/mL | 0.78 µg/mL | 0.39 µg/mL | 0.2 µg/mL | 0.78 µg/mL | 0.1 µg/mL | 6.25 µg/mL | 0.78 µg/mL | 1.56 µg/mL | 0.1 µg/mL | 3.13 µg/mL | CC[C@H](O)[C@@H]1C(=O)N2C(C(=O)[O-])=C(S[C@@H]3CCN(CC(=O)c4ccccc4)C3)S[C@H]12.[Na+]
6 | 0.05 µg/mL (≈ 0.175 µM) | > 100 µg/mL | 0.39 µg/mL (≈ 1.37 µM) | 100 µg/mL (≈ 350 µM) | 0.78 µg/mL (≈ 2.73 µM) | 25 µg/mL (≈ 87.6 µM) | 0.78 µg/mL (≈ 2.73 µM) | > 100 µg/mL | 1.56 µg/mL (≈ 5.47 µM) | 25 µg/mL (≈ 87.6 µM) | 0.78 µg/mL (≈ 2.73 µM) | 25 µg/mL (≈ 87.6 µM) | C[C@@H](O)[C@H]1C(=O)N2C(C(=O)O)=C([C@H]3CCCO3)S[C@H]12 [FAROPENEM]
7 | 0.05 µg/mL | 6.25 µg/mL | 1.56 µg/mL | 0.78 µg/mL | 0.2 µg/mL | 0.78 µg/mL | 0.39 µg/mL | 12.5 µg/mL | 0.78 µg/mL | 3.13 µg/mL | 0.1 µg/mL | 3.13 µg/mL | CC[C@H](O)[C@@H]1C(=O)N2C(C(=O)[O-])=C(S[C@@H]3CCNC3)S[C@H]12.[Na+]

Row | Compound | MIC (Bacillus subtilis) | MIC (Citrobacter freundii) | MIC (Enterococcus faecalis) | MIC (Enterobacter cloacae) | MIC (Escherichia coli [1]) | MIC (Escherichia coli [2]) | MIC (Klebsiella pneumoniae) | MIC (Pseudomonas aeruginosa) | MIC (Proteus vulgaris) | MIC (Serratia marcescens) | MIC (Staphylococcus aureus [3]) | MIC (Staphylococcus aureus [4])
8 | CC(O)[C@H]1C(=O)N2C(C(=O)O)=C(SCCNC=N)C[C@H]12 (single isomer, unassigned) [IMIPENEM ANHYDROUS] | < 0.025 µg/mL | 0.39 µg/mL (≈ 1.3 µM) | 0.78 µg/mL (≈ 2.61 µM) | 0.2 µg/mL (≈ 0.668 µM) | 0.2 µg/mL (≈ 0.668 µM) | 0.1 µg/mL (≈ 0.334 µM) | 0.2 µg/mL (≈ 0.668 µM) | 1.56 µg/mL (≈ 5.21 µM) | 3.13 µg/mL (≈ 10.5 µM) | 0.78 µg/mL (≈ 2.61 µM) | < 0.025 µg/mL | > 100 µg/mL
